Here are results for 95 molecules from ChEMBL document CHEMBL4513216, “Probing the Open Global Health Chemical Diversity Library for Multistage-Active Starting Points for Next-Generation Antimalarials” (ACS Infect Dis, 2020).

This series can be described thus: Toxicity liver stage against HepG2, at 10uM. In kind it is cell-based. Also noted: test concentration 10 uM, cell line HepG2-A16-CD81EGFP. Particulars: human, HepG2-A16-CD81EGFP cells; read-out: INHIBITION
In outline: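 Uninfected HepG2-A16-CD81EGFP cells, 3 × 10^3 per well, 1536-well, plated on prespotted compound at 10 μM final, parasite-free screening media added to match infected plates; puromycin 10 μM positive, DMSO 0.5% negative; run in parallel with 48 h PbLuc assay at 37 °C, 5% CO2; viability by CellTiter-Glo luminescence, normalized to controls.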
As to `N#Cc1ccc(CN2CCC(CCc3ccc(O)cc3)CC2)cc1`, the cytotoxicity at 10 µM was determined as 38.8%.
As for `CCOCc1nc(N2CCCC2)sc1C(=O)NCCC(=O)OCC`, the figure is -3.66%; as for `CCN1CCN(C(=O)CCn2cccc2)CC1`, 7.66%; as for `O=C1CCNc2ncc(-c3cccc(Cl)c3)cc2CN1C1CC1`, 8.55%.
Regarding `CC(C)CCc1cc(C(=O)O)nc2[nH]c(=O)[nH]c(=O)c12`, the cytotoxicity at 10 µM was 4.31%.
As for `COc1cc2nc(C)n(CC(=O)NCCN(C)C)c(=O)c2cc1OC`, the figure is -7.18%.
As for `O=C(Cc1csc(-c2ccccc2F)n1)NCc1ccc(C(=O)O)cc1`, the figure is -3.85%.
As for `CC(C)C(=O)N1CCN(c2cc(N(C)C)cnn2)CC1`, the figure is -6.45%.
Regarding `CO[C@H]1CCN(C(=O)c2cc(C)on2)C[C@@H]1Cc1ccccc1`, the cytotoxicity at 10 µM was determined as 4.06%.
With `Cc1nnc(C[C@@H]2COC[C@H]3CN(C(=O)c4ccco4)C[C@@H]23)o1` the figure was -8.75%; with `CCC(C)N1CCc2nc(N3CCCC3)nc(NC(C)C)c2C1` (stereo not given), 8.53%; with `O=C(NC1CC1)[C@H]1C[C@H]2OCC[C@H]2N(Cc2ccco2)C1`, 8.88%.
As for `O=c1[nH]c2nc(N3CCCC3)ncc2c(=O)n1-c1cccc(F)c1`, the figure is 8.24%; as for `O=C1CC(c2ccc(O)cc2)c2c(n3ccsc3nc2=O)N1` (stereo not given), -3.12%; as for `CC(C)c1noc(-c2ccc(-n3cnc(C(=O)O)c3)nc2)n1`, -2.06%.
For `COc1ccc(-c2nnsc2C(=O)N2CCN(C(C)=O)CC2)cc1`, the cytotoxicity at 10 µM is -0.145%.
For the molecule `CCCN1CCN(C(=O)c2ccn(COc3ccc(F)cc3)n2)CC1`, the cytotoxicity at 10 µM worked out at 8.88%.
Turning to `CC(C)C(=O)N1CCN(c2ncnc3cc4c(cc23)OCCO4)CC1`, the cytotoxicity at 10 µM is 2.41%.
With `Cc1cc(N2CCOC(c3ccccn3)C2)nc(N)n1` (stereo not given) the figure was 4.4%.
As for `CN(C)Cc1cccc(-c2cccnc2C(=O)NCc2ccco2)c1`, the figure is 4.16%; as for `CCC(=O)N1CCCCC[C@@H]2[C@@H]1[C@H](c1cccc(F)c1)CN2C`, 8.63%; as for `CCOCCCNS(=O)(=O)c1ccc2c(c1)NC(=O)C(C)O2` (stereo not given), -3.57%.
With `O=C(O)c1ccccc1-c1ccc(Cn2c(=O)cc[nH]c2=O)cc1` the figure was 5.64%; with `NCC(=O)N1CCCC(O)(CN2CCN(c3ccccc3)CC2)CC1` (stereo not given), -7.58%.
Take `Cc1cc(N2CCC(Cc3cnccn3)C2)ncn1` (stereo not given): the cytotoxicity at 10 µM is -3.24%.
With `Cc1ccc(CN2CCc3nc(C(C)C)nc(O)c3CC2)s1` the figure was 0.913%; with `COc1ccc(CN(C)[C@@H]2CN(C(=O)c3cnn(C)c3)C[C@H]2O)cc1`, -21.9%; with `CNc1cncc(C2CCCN2C(=O)c2ccc3nc(C)[nH]c3c2)n1` (stereo not given), -8.94%.
With `O=C(N[C@@H]1CN(Cc2ccc(F)c(F)c2)C[C@H]1O)c1cscn1` the figure was -3.78%.
Regarding `CC(CCc1cccn1C)NC(=O)Nc1cccn(C)c1=O` (stereo not given), the cytotoxicity at 10 µM amounted to 3.14%.
With `Cn1c(N)nnc1SC1CCCN(c2ccccc2)C1=O` (stereo not given) the figure was 0.296%.
With `CC(C)c1nc(NS(=O)(=O)c2ccccc2Cl)no1` the figure was 10%; with `Cc1ccccc1NC(=O)CCNC(=O)c1ccoc1`, -0.714%; with `CCOc1cc(NC(=O)N2CCOC3(CCC3)C2)ccc1C`, -0.535%.
With `COC1CCN(CC(=O)NCc2ccc(OCC(N)=O)cc2)CC1` the figure was -0.094%; with `O=C(CNC1(c2ccc(Cl)cc2)CCOCC1)NC1CCCC1`, 2.32%; with `Cc1nc(CN(C)Cc2cc3c(cc2OC(F)F)OCO3)cs1`, 8.68%.
For the molecule `CCCn1nc2c(cc1=O)CN(Cc1c(C)noc1C)CC2`, the cytotoxicity at 10 µM was -5.03%.
As for `Cc1ccc(C)c(NC(=O)Cc2c(C)nc3c(c2C)c(=O)[nH]n3C)c1`, the figure is 15.4%.
With `O=C(NCc1ccncc1)N(Cc1ccc(F)cc1F)C1CC1` the figure was 3.9%; with `CCc1noc(C(C)N2CCN(CC(=O)N3CCOCC3)CC2)n1` (stereo not given), 6.01%.
As to `CNC(=O)c1cccc(CCNc2ccccn2)c1`, the cytotoxicity at 10 µM came to 1.68%.
With `CC1CCN(CC2CCN(C(=O)c3c[nH]c4ncccc34)CC2)CC1` the figure was 10%.
As for `CCNC(=O)CNC(=O)c1ccn(S(=O)(=O)c2ccc(C)cc2)c1`, the figure is -5.73%; as for `CCn1nc2c(cc1=O)CN(CCOc1ccccc1C#N)CC2`, 19.2%; as for `O=S(=O)(NCCc1nnc2ccccn12)c1cccnc1`, 1.9%.
Turning to `COc1cc(C(=O)NCCc2cccc(C)c2)on1`, the cytotoxicity at 10 µM stood at 0.572%.
Regarding `N#Cc1cc(F)c(NCCCOCC2CCOC2)c(F)c1` (stereo not given), the cytotoxicity at 10 µM is 6.43%.
Turning to `COCC(NC(=O)NCc1sccc1C)c1ccco1` (stereo not given), the cytotoxicity at 10 µM is -3.25%.
`CC(C)(C)NC(=O)CNc1ccc(C#N)c(C(F)(F)F)c1`: the cytotoxicity at 10 µM was -1.28%.
As for `Cc1cc(N2CCC(N(C)C(=O)c3ccccc3)CC2)nc(C)n1`, the figure is -4.69%.
Turning to `CN(C)C(CNC(=O)c1cccc(-n2cnnn2)c1)c1ccccc1Cl` (stereo not given), the cytotoxicity at 10 µM was -6.08%.
As for `O=C(NCC1Cn2nnc(-c3ccsc3)c2CO1)N1CCCC1` (stereo not given), the figure is -110%.
Consider `Cc1occc1C(=O)N1CCN2C[C@H](Oc3cccnc3)C[C@H]2C1`, for which the cytotoxicity at 10 µM is -4.15%.
With `CCOc1ccccc1CC(=O)N1C[C@@H](C(=O)O)[C@H](C2CC2)C1`, the cytotoxicity at 10 µM was 1.12%.
As for `Nc1ccc(-c2cc(O)cc(CCC3CCCCN3)c2)cn1` (stereo not given), the cytotoxicity at 10 µM was -9.66%.
With `Cc1nc(N(C)C)ncc1C(=O)N[C@H]1Cc2ccccc2[C@@H]1N` the figure was 1.81%; with `CC1CCN(S(=O)(=O)N2CCc3c(c(C(=O)O)nn3CC3CC3)C2)CC1`, -0.65%; with `CN(C)C(=O)N1CC[C@@H](c2ccc3ccccc3c2)[C@H](O)C1`, -5.81%.
As for `Cc1ccccc1[C@@H]1CN(Cc2c(C)noc2C)C[C@H]1C(=O)O`, the figure is -7.74%; as for `COC(=O)[C@@H]1CCCN1C(=O)c1cn(CCCc2ccccc2)nn1`, 3.15%; as for `COc1cccc2ncn(C(C)Cn3cccn3)c(=O)c12` (stereo not given), 1.37%.
With `Cc1ccc(N2CCN(C(=O)CCc3n[nH]c(C)n3)CC2=O)cc1` the figure was -4.06%.
On to `CSc1ncc(C(=O)NCc2cc3n(n2)CCCN(CC(C)C)C3)cn1`, for which the cytotoxicity at 10 µM is 5.89%.
With `Cc1c[nH]c(CN2CC[C@@]3(O)CCN(C(=O)C4CCC4)C[C@H]3C2)n1` the figure was 1.27%; with `O=C(NCCc1csc(-c2ccncc2)n1)C1CC(=O)N(C2CC2)C1` (stereo not given), -8.44%.
With `CCOCCNc1nc(C2CCCC2)nc2c1cnn2C` the figure was -11%; with `Cn1ccnc1CN1CCN(Cc2ccc(C#N)cc2)CC1`, -10.3%; with `NC(=O)C1CN(C(=O)Nc2ccccc2SC2CCCC2)CCO1` (stereo not given), -5.15%.
With `Cc1cnn(C2CCCN(C(=O)CCc3cnn(C)c3)C2)c1` (stereo not given) the figure was -11.1%; with `NC(=O)c1cccc(CN2CCc3c(ncn3C3CC3)C2)c1`, -4.6%.
In the case of `CCN(CC)CC(=O)N1CCN(c2nc(C)cc(OC)n2)CC1`, the cytotoxicity at 10 µM is -10.4%.
On to `NC(=O)Cn1cc(NC(=O)N2CCCCCC2)cn1`, for which the cytotoxicity at 10 µM is -11.8%.
As for `Cc1cnn(CC2CCCN2Cc2ncc(-c3ccc(F)cc3)o2)c1` (stereo not given), the figure is -17.6%.
With `O=C(c1cccc2c1OCCO2)N1CCCC1c1noc(C2CC2)n1` (stereo not given) the figure was -14.5%.
With `CCC(O)CN1CCN(C(=O)c2ccn(-c3ccccc3)n2)CC1` (stereo not given) the figure was -9.33%.
`O=C(NCCc1ccccn1)C1CC(=O)N(CC(F)(F)F)C1` (stereo not given): the cytotoxicity at 10 µM was -25.2%.
Consider `Cc1ccc(CC(=O)N2CCN(c3nccs3)CC2)s1`, for which the cytotoxicity at 10 µM was -13%.
Take `CCOCC(O)CN1CCN(C(=O)C2CCCCC2)CC1` (stereo not given): the cytotoxicity at 10 µM is -21.5%.
With `Cc1cnc(CN(C)C2CCN(CCc3cnn(C)c3)C2)o1` (stereo not given) the figure was 5.44%; with `COC(CNC(=O)N1CCC(n2cncn2)CC1)c1ccccc1` (stereo not given), 4.33%.
As for `CCc1nc(CN(C)C2CCN(Cc3ccc(C#N)cc3F)C2)no1` (stereo not given), the figure is -7.12%; as for `O=C(NCc1cccs1)[C@]12COC[C@H]1CN(c1ncccn1)C2`, 11.6%.
With `CC(=O)NC1CCN(c2ccnc(C3CCNCC3)c2)CC1` the figure was -6.15%; with `COCCO[C@@H]1CCN(C(=O)c2ccc(C)o2)[C@@H]1Cc1cccnc1`, -12.2%.
`O=S(=O)(c1cccs1)N1CC[C@H]2[C@H]1CCN2CC1CC1`: the cytotoxicity at 10 µM was found to be 2.94%.
Regarding `COCC1COCCC12CCN(CCc1ccccc1)CC2` (stereo not given), the cytotoxicity at 10 µM was -26%.
As to `Cc1ccc(N2C[C@@H]3CN(Cc4ccoc4)CCO[C@@H]3C2)nn1`, the cytotoxicity at 10 µM was -12.8%.
As for `CS(=O)(=O)NC[C@H]1OC[C@H]2CN(CCc3ccccc3)CC[C@H]21`, the figure is -3.53%; as for `CCN1CCCC12CCCN(c1ncccn1)C2` (stereo not given), 0.113%; as for `CC(C)N1CCc2c(c(COc3cncnc3)nn2CC2CC2)C1`, 1.7%.
As for `CC(C)(N)CNS(=O)(=O)Cc1cccc2cccnc12`, the figure is 14.5%; as for `O=C(c1cc[nH]n1)N1CCC2(CC1)CC(Oc1cccnc1)CO2` (stereo not given), 6.7%; as for `CN(C)c1ncc(C(=O)N2C[C@H]3CC(Oc4ccccc4)C[C@H]3C2)cn1` (stereo not given in full), 2.54%.
For `Cc1cccc(S(=O)(=O)N2C[C@@H]3C[C@H](C(=O)NCC4CC4)[C@H](C2)O3)c1`, the cytotoxicity at 10 µM is -2.35%.
